Values belong to the molecule of their own block, whether it stands above or below them. The source made the active and inactive calls. The rule behind the calls is not given here.
Tests used:
U2OS = assay: Cytotoxicity against human U2OS cells assessed as decrease in viable cells after 72 hrs by cell number count in anti-T. cruzi high content imaging assay; settings: u2os, 72 h
THP-1 = assay: Cytotoxicity against human THP1 cells assessed as decrease in viable cells after 72 hrs by MTT assay; assay type: cell-based; settings: thp-1, 72 h
In short: (§1)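 THP-1-derived macrophages exposed to compounds for 72 h, tested at 100 μM or in dose-response; viability read by MTT colorimetric assay.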

Cytochrome P450 2C9 = Cytochrome P450 2C9 (Homo sapiens, UniProt P11712); assay: Inhibition of human microsomal CYP2C9 expressed in baculovirus infected BTI-TN-5B1-4 cells incubated for 30 mins by luciferase assay
Cytochrome P450 3A4 = Cytochrome P450 3A4 (Homo sapiens, UniProt P08684); assay: Inhibition of human microsomal CYP3A4 expressed in baculovirus infected BTI-TN-5B1-4 cells incubated for 30 mins by luciferase assay; assay type: ADME
Trypanosoma brucei [1] = assay: Antitrypanosomal activity against Trypanosoma brucei Lister 427 bloodstream form at 4 uM after 72 hrs by resazurin dye-based assay relative to control; assay type: functional
WI-38 = assay: Cytotoxicity against human WI38 cells assessed as growth inhibition at 10 uM after 48 hrs by CellTiter-Glo assay relative to control; values are per cent of control; settings: wi-38, 48 h, 10 µM
Trypanosoma brucei [2] = assay: Potentiation of methotrexate-induced antitrypanosomal activity against Trypanosoma brucei Lister 427 bloodstream form at 10 uM after 72 hrs by resazurin dye-based assay; assay type: functional
CYP2C9 = CYP2C9 (Homo sapiens, UniProt P11712); assay: Inhibition of human microsomal CYP2C9 expressed in baculovirus infected BTI-TN-5B1-4 cells at 10 uM incubated for 30 mins by luciferase assay relative to control; assay type: ADME
In short: (§2)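 CYP1A2, 2C9, 2C19, 2D6 and 3A4 in microsomes from baculovirus-infected insect cells, each with a P450-Glo luminogenic substrate. Inhibition read as loss of light; single-point at 10 μM, triplicate.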

CYP1A2 = target: T1, CYP1A2 (Homo sapiens, UniProt P05177); assay: Inhibition of human microsomal CYP1A2 expressed in baculovirus infected BTI-TN-5B1-4 cells at 10 uM incubated for 30 mins by luciferase assay relative to control; assay type: ADME
T1 sequence (P05177 whole entry): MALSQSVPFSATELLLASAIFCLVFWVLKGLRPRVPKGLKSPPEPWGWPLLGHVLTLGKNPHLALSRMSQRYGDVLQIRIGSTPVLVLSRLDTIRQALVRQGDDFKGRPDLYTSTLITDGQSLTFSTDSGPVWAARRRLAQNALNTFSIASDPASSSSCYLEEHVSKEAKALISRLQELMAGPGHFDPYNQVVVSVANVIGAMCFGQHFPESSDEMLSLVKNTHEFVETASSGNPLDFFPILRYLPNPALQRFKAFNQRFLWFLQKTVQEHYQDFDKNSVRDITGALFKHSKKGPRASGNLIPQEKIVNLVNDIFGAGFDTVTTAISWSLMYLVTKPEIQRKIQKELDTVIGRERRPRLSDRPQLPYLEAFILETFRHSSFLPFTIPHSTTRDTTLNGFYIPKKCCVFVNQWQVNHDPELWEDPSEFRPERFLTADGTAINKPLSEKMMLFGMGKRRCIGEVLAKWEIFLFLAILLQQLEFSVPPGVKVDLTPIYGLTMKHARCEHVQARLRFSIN
In short: as §2

Aurora kinase B = Aurora kinase B (Homo sapiens, UniProt Q96GD4); assay: Inhibition of recombinant full-length human aurora B kinase expressed in baculovirus system at 10 uM using MBP as substrate incubated for 45 mins by ADP-glo kinase assay; settings: probe MBP
In short: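 Aurora B activity measured as ADP formation via coupled luciferase ADP-Glo luminescence; single-point at 10 μM, triplicate.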

[3] = Cytotoxicity against human 786-O cells assessed as inhibition of mitochondrial viability at 10 uM after 6 hrs by CMXRos staining based assay relative to control; assay type: cell-based, 786-0; settings: read-out: INH
In short: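 Mitochondrial toxicity monitored by MitoTracker Red CMXRos uptake and high-content imaging; compound at 10 μM, triplicate.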

Leishmania infantum = assay: Antileishmanial activity against Leishmania infantum amastigote form assessed as parasite growth inhibition at 50 uM after 72 hrs by steady-Glo reagent based assay relative to control; assay type: functional; settings: read-out: GI
In short: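 Intramacrophage L. infantum amastigotes in THP-1-derived macrophages, tested at 50 μM or in dose-response. Plates held 72 h at 37 °C, 5% CO2. Medium was replaced by PBS, macrophages lysed, and parasites read by Steady-Glo luminescence. High-content imaging gave host cell number, infection ratio (infected/total cells) and parasites per infected cell. Values are means of at least two independent experiments.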

CYP2D6 = CYP2D6 (Homo sapiens, UniProt P10635); assay: Inhibition of human microsomal CYP2D6 expressed in baculovirus infected BTI-TN-5B1-4 cells at 10 uM incubated for 30 mins by luciferase assay relative to control; assay type: ADME
In short: as §2

Trypanosoma brucei [4] = assay: Antitrypanosomal activity against Trypanosoma brucei Lister 427 bloodstream form at 10 uM after 72 hrs by resazurin dye-based assay relative to control; assay type: functional
[5] = Cytotoxicity against human THP1 cells assessed as viable cells at 100 uM after 72 hrs by MTT assay relative to control; assay type: cell-based, THP-1; settings: read-out: Activity
In short: as §1

CYP3A4 = CYP3A4 (Homo sapiens, UniProt P08684); assay: Inhibition of human microsomal CYP3A4 expressed in baculovirus infected BTI-TN-5B1-4 cells at 10 uM incubated for 30 mins by luciferase assay relative to control; assay type: ADME
In short: as §2

Trypanosoma brucei [6] = assay: Potentiation of methotrexate-induced antitrypanosomal activity against Trypanosoma brucei Lister 427 bloodstream form at 10 uM after 72 hrs by resazurin dye-based assay relative to control; assay type: functional
[7] = target: T2, Pteridine reductase, putative (Trypanosoma brucei) (UniProt Q581W1); assay: Inhibition of Trypanosoma brucei PTR1 at 50 uM using H2B as substrate in presence of NADPH by photometric analysis relative to control
T2 sequence (whole entry): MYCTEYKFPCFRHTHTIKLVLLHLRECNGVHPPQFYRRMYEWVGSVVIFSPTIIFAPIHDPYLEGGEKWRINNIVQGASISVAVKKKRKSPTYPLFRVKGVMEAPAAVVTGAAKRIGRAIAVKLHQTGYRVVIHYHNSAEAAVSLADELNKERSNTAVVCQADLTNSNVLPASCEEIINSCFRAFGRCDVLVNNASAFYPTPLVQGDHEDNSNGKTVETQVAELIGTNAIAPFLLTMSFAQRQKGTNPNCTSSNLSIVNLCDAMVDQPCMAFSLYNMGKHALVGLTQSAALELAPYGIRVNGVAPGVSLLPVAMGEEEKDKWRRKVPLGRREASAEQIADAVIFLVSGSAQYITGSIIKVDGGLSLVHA

[8] = target: T3, Pteridine reductase 1 (Leishmania major) (UniProt Q01782); assay: Inhibition of Leishmania major PTR1 at 50 uM using H2B as substrate in presence of NADPH by photometric analysis relative to control
T3 sequence (whole entry): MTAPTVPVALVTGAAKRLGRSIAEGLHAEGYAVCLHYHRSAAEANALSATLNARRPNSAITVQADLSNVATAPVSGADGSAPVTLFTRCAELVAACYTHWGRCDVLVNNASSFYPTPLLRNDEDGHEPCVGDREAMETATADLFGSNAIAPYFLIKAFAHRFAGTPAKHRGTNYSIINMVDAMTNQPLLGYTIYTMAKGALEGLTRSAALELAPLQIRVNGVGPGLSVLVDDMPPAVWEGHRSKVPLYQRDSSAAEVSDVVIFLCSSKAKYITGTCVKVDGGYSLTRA

Trypanosoma brucei [9] = assay: Antitrypanosomal activity against Trypanosoma brucei Lister 427 bloodstream form assessed as parasite growth inhibition at 50 uM after 72 hrs by SYBR Green assay relative to control; assay type: functional; settings: Lister 427, 72 h, read-out: GI
hERG (KCNH2) = hERG (KCNH2) (Homo sapiens, UniProt Q12809); assay: Inhibition of human ERG at 10 uM incubated for 2 hrs by fluorescence polarisation assay relative to control
[10] = Cytotoxicity against human A549 cells assessed as growth inhibition at 10 uM after 48 hrs by CellTiter-Glo assay relative to control; values are per cent of control; settings: A549 cells
CYP2C19 = CYP2C19 (Homo sapiens, UniProt P33261); assay: Inhibition of human microsomal CYP2C19 expressed in baculovirus infected BTI-TN-5B1-4 cells at 10 uM incubated for 30 mins by luciferase assay relative to control; assay type: ADME
In short: as §2

Trypanosoma cruzi = assay: Antitrypanosomal activity against Trypanosoma cruzi amastigote form infected in human U2OS cells assessed as parasite growth inhibition at 50 uM after 72 hrs relative to control; assay type: functional; settings: read-out: GI
In short: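 U2OS monolayers grown for 24 h, then infected with tissue-derived trypomastigotes of T. cruzi Y strain. Compounds were added 24 h after infection at 50 μM (single-point) or in dose-response, with 72 h exposure. Plates were fixed, stained and analysed by high-content imaging; activity was normalized to infected and non-infected controls. Means of at least two experiments; benznidazole as reference.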

[11] = Cytotoxicity against human U2OS cells assessed as viable cells at 50 uM after 72 hrs by MTT assay relative to control; assay type: cell-based; settings: read-out: Activity

CYP2C9, sequence (P11712 whole entry): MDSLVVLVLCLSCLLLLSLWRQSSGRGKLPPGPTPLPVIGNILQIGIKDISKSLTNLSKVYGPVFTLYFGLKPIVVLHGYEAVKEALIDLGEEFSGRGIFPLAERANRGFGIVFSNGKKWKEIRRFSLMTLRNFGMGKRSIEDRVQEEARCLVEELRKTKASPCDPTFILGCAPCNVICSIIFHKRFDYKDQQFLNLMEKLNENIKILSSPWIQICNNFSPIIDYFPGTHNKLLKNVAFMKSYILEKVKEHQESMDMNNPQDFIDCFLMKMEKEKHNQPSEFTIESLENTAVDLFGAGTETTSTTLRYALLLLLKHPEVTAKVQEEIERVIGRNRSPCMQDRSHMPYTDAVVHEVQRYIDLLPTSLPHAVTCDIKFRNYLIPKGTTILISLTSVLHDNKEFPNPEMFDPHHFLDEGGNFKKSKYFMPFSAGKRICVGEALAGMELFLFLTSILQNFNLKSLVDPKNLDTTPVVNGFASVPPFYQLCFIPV
Cytochrome P450 2C9, sequence (P11712 whole entry): as above
CYP2D6, sequence (P10635 whole entry): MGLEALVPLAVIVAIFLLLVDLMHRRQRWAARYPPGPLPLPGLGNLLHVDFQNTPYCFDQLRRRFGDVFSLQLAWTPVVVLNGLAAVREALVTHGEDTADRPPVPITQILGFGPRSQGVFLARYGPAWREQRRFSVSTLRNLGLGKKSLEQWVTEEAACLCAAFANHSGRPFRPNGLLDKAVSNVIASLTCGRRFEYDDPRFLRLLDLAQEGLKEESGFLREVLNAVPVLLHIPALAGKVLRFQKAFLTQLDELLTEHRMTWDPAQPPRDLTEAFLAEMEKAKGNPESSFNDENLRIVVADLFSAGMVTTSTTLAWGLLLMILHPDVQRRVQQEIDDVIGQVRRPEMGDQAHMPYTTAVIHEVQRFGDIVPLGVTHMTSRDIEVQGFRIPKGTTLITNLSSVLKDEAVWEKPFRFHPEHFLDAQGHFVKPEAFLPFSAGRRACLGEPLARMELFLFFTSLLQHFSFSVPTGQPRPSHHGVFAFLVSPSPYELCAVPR
hERG (KCNH2), sequence (Q12809 whole entry): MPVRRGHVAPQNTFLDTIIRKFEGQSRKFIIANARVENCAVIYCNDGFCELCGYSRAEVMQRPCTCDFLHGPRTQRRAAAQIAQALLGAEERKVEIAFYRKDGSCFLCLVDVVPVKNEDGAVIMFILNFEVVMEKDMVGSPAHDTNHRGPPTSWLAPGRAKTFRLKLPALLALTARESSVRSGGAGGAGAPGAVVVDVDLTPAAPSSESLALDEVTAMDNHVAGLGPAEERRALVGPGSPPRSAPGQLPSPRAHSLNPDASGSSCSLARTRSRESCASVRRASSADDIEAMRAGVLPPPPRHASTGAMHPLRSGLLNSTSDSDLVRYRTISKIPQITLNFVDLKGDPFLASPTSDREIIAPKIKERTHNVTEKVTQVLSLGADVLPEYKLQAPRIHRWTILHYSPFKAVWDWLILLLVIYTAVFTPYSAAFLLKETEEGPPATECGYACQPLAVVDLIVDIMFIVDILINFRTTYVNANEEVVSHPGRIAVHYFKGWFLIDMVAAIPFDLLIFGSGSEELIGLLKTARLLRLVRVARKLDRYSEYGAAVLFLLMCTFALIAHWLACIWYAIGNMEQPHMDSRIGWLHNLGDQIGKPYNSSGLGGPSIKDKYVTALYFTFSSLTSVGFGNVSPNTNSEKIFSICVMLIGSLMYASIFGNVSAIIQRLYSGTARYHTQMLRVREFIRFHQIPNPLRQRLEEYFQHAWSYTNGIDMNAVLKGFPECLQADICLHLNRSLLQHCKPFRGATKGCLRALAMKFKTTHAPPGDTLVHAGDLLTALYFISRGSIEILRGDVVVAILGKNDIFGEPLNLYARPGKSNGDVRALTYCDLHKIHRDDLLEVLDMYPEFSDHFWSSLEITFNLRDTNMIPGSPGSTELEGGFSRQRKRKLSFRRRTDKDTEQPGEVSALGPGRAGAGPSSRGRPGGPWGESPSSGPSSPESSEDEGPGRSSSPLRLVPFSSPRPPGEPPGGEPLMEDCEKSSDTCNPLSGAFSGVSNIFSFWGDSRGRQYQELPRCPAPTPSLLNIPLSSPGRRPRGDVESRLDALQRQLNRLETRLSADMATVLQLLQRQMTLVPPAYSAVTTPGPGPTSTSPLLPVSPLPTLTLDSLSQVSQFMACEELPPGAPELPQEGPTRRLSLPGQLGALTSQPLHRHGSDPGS
Cytochrome P450 3A4, sequence (P08684 whole entry): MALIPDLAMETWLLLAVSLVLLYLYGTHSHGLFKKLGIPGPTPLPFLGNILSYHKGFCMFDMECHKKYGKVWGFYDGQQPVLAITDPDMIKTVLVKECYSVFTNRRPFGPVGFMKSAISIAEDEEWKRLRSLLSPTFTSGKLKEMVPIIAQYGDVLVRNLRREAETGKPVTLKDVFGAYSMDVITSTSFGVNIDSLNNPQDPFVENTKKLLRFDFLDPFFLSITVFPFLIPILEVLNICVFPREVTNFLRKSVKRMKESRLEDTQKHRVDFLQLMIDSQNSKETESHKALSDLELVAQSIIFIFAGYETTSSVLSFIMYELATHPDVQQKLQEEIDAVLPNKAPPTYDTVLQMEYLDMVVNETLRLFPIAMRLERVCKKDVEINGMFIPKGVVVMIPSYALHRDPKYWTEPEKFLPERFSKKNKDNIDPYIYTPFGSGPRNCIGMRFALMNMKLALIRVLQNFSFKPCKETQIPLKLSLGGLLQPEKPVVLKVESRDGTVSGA
CYP3A4, sequence (P08684 whole entry): as above
CYP2C19, sequence (P33261 whole entry): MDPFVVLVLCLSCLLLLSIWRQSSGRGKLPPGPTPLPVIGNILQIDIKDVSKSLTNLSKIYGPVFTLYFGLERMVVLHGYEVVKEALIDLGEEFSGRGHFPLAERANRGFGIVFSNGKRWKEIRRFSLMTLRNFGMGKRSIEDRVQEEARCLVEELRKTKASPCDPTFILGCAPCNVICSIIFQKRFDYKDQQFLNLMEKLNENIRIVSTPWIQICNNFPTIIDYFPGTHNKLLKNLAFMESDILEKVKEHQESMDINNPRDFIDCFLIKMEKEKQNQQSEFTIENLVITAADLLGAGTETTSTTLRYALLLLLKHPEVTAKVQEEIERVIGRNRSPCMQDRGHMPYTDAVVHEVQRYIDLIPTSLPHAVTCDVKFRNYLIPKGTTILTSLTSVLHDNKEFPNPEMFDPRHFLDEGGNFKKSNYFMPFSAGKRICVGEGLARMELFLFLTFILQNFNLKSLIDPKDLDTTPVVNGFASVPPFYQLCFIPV
Aurora kinase B, sequence (Q96GD4 whole entry): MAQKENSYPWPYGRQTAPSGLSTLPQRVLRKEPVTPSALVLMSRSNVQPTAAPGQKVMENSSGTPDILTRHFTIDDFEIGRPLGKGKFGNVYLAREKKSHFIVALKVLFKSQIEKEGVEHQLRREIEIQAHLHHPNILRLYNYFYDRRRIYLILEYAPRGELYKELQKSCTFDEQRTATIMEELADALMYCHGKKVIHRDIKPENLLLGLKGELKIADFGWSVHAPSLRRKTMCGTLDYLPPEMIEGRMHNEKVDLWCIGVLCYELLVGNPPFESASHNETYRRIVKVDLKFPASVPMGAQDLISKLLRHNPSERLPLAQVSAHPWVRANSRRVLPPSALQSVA

IC50 (Cytochrome P450 2C9): > 100 µM
IC50 (Cytochrome P450 3A4): 98.2 µM
Compound: O=C(Cn1ccnc1[N+](=O)[O-])NCc1ccccc1 [BENZNIDAZOLE]
CC50 (U2OS): Non-Toxic
CC50 (THP-1): Non-Toxic

Compound: CN(Cc1cnc2nc(N)nc(N)c2n1)c1ccc(C(=O)N[C@@H](CCC(=O)O)C(=O)O)cc1 [METHOTREXATE]
Activity (Trypanosoma brucei [1]): 24.25%

inhibition at 0.5 h, 10 µM (CYP2C9): 10%
inhibition at 0.5 h, 10 µM (CYP1A2): 98.4%
inhibition at 0.75 h, 10 µM (Aurora kinase B): 0.89%
inhibition at 0.5 h, 10 µM (CYP2D6): 57.9%
inhibition at 0.5 h, 10 µM (CYP3A4): 22.8%
inhibition [7]: inactive
inhibition [8]: 5.85%
inhibition at 0.5 h, 10 µM (CYP2C19): 21.7%
Compound: CN(C)c1ccc(/C=N/N=C(/N)S)c2ccccc12
cell growth (% of control) (WI-38): 162.08%
PF (Trypanosoma brucei [2]): 1.27
cytotoxicity at 6 h, 10 µM [3]: -1.7%
inhibition of growth at 50 µM (Leishmania infantum): 58.3%
Activity (Trypanosoma brucei [4]): 26.17%
viability at 72 h, 100 µM [5]: 9.31%
Activity (Trypanosoma brucei [6]): 63.83%
inhibition of growth at 50 µM (Trypanosoma brucei [9]): 6.33%
inhibition at 2 h, 10 µM (hERG (KCNH2)): 43%
cell growth (% of control) at 48 h, 10 µM [10]: 122%
inhibition of growth at 50 µM (Trypanosoma cruzi): 8.05%
viability at 72 h, 50 µM [11]: 99.5%

From ChEMBL document CHEMBL4196006, “Aryl thiosemicarbazones for the treatment of trypanosomatidic infections” (Eur J Med Chem, 2018)
